# Measured values taken from ChEMBL document CHEMBL1154881, “Synthesis and antimicrobial activities of novel 1,5-diaryl pyrazoles” (2010).
# What was measured:
# [1] = system: Klebsiella pneumoniae; test: Antibacterial activity against Klebsiella pneumoniae after 24 hrs by broth dilution method; assay type: functional
# [2] = system: Escherichia coli; test: Antibacterial activity against Escherichia coli ATTC 25922 after 24 hrs by broth dilution method; assay type: functional; settings: ATTC 25922, 24 h
# [3] = system: Staphylococcus aureus; test: Antibacterial activity against Staphylococcus aureus ATTC 25923 after 24 hrs by broth dilution method; assay type: functional; settings: ATTC 25923, 24 h
# [4] = system: Escherichia coli; test: Antibacterial activity against Escherichia coli ATTC 25922 after 24 hrs by disk diffusion method; assay type: functional
# Method in brief: (§1)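 Disc diffusion, each concentration tested in triplicate on nutrient agar seeded separately with fresh bacteria. Incubation 37 °C, 24 h. Solvent and growth controls included. Zones of inhibition recorded. The K. pneumoniae strain was recultured.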
# [5] = system: Aspergillus flavus; test: Antifungal activity against Aspergillus flavus NCIM 524 after 3 to 4 days by serial plate dilution method; assay type: functional
# Method in brief: (§2)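 Sabouraud's agar (peptone 1 g, D-glucose 4 g, agar 2 g per 100 ml water, pH 5.7) plates were lawned with spore suspension (a loopful in 3 ml normal saline) and dried 1 h at 37 °C. Wells were punched and filled with compound in DMSO at 10–50 mg/ml, with a DMSO control. Plates in triplicate, 37 °C for 3–4 days.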
# [6] = system: Talaromyces marneffei; test: Antifungal activity against Penicillium marneffei after 3 to 4 days by serial plate dilution method; assay type: functional; method in brief: as §2
# [7] = system: Staphylococcus aureus; test: Antibacterial activity against Staphylococcus aureus ATTC 25923 after 24 hrs by disk diffusion method; assay type: functional; method in brief: as §1
# [8] = system: Aspergillus fumigatus; test: Antifungal activity against Aspergillus fumigatus NCIM 902 after 3 to 4 days by serial plate dilution method; assay type: functional; method in brief: as §2
# [9] = system: Trichophyton mentagrophytes; test: Antifungal activity against Trichophyton mentagrophytes after 3 to 4 days by serial plate dilution method; assay type: functional; method in brief: as §2
# [10] = system: Trichophyton mentagrophytes; test: Antifungal activity against Trichophyton mentagrophytes at 10 to 50 ug/ml after 3 to 4 days; assay type: functional
# [11] = system: Pseudomonas aeruginosa; test: Antibacterial activity against Pseudomonas aeruginosa ATTC 27853 after 24 hrs by disk diffusion method; assay type: functional; method in brief: as §1
# [12] = system: Klebsiella pneumoniae; test: Antibacterial activity against Klebsiella pneumoniae after 24 hrs by disk diffusion method; assay type: functional; method in brief: as §1
# [13] = system: Talaromyces marneffei; test: Antifungal activity against Penicillium marneffei at 10 to 50 ug/ml after 3 to 4 days; assay type: functional
# [14] = system: Pseudomonas aeruginosa; test: Antibacterial activity against Pseudomonas aeruginosa ATTC 27853 after 24 hrs by broth dilution method; assay type: functional; settings: ATTC 27853, 24 h
# [15] = system: Klebsiella pneumoniae; test: Antibacterial activity against Klebsiella pneumoniae after 24 hrs by […]
Structure (SMILES),MIC [1],MIC [2],MIC [3],inhibition zone (IZ) [4],inhibition zone (IZ) [5],inhibition zone (IZ) [6],inhibition zone (IZ) [7],inhibition zone (IZ) [8],inhibition zone (IZ) [9],MIC [10],inhibition zone (IZ) [11],inhibition zone (IZ) [12],MIC [13],MIC [14],MIC [15]
CCOC(=O)c1sc(-c2cc(-c3ccc(Cl)cc3)n(-c3ccc(F)cc3)n2)nc1C,50 µg/mL,12.5 µg/mL,12.5 µg/mL,18 mm,22 mm,19 mm,16 mm,18 mm,20 mm,12.5 µg/mL,19 mm,19 mm,12.5 µg/mL,,
O=C1CCN(C(=O)c2cc(-c3ccc(Cl)cc3)n(-c3ccc(F)cc3)n2)CC1,,12.5 µg/mL,12.5 µg/mL,27 mm,18 mm,29 mm,24 mm,26 mm,24 mm,50 µg/mL,18 mm,25 mm,12.5 µg/mL,12.5 µg/mL,12.5 µg/mL
C#CCN1CCN(C(=O)c2cc(-c3ccc(Cl)cc3)n(-c3ccc(F)cc3)n2)CC1,50 µg/mL,50 µg/mL,12.5 µg/mL,18 mm,<10 mm,18 mm,18 mm,19 mm,<10 mm,,<10 mm,17 mm,,,
